Published values collected from several papers.
Protocols differ between the studies behind these lines.
CCKBR: Gastrin/cholecystokinin type B receptor (CCKBR, Homo sapiens, UniProt P32239)
MMP3: Stromelysin-1 (MMP3, Homo sapiens, UniProt P08254)
Tmem97: Sigma intracellular receptor 2 (Tmem97, Rattus norvegicus, UniProt Q5U3Y7)
USP10: Ubiquitin carboxyl-terminal hydrolase 10 (USP10, Homo sapiens, UniProt Q14694)
FAAH: Fatty-acid amide hydrolase 1 (FAAH, Homo sapiens, UniProt O00519)
BDKRB1: B1 bradykinin receptor (BDKRB1, Homo sapiens, UniProt P46663)
PTGS1: Prostaglandin G/H synthase 1 (PTGS1, Homo sapiens, UniProt P23219)
HTR2C: 5-hydroxytryptamine receptor 2C (HTR2C, Homo sapiens, UniProt P28335)

Cn1cc(-c2cccc(N3CCc4c(sc5c4CC(C)(C)C5)C3=O)c2CO)cc(Nc2ccncn2)c1=O  inhibition (Aurora kinase A (AURKA, Homo sapiens, UniProt O14965); enzyme activity, inhibitor; 1 µM): 3%
COc1ccc(S(=O)(=O)N2CCCCC2)cc1C  inhibition (CCKBR; ligand displacement, radioligand; 10 µM): < 30%
Cn1cc(-c2cc(F)cc(N3CCn4c(cc5c4CCCC5)C3=O)c2CO)cc(Nc2ccc(N3CCN(C4COC4)CC3)cn2)c1=O  inhibition (Mitogen-activated protein kinase kinase kinase 8 (MAP3K8, Homo sapiens, UniProt P41279); enzyme activity, inhibitor; 0.1 µM): 17%
COc1ccc(S(=O)(=O)N(CC(=O)NO)CC(C)C)cc1  inhibition (MMP3; enzyme activity, inhibitor; 1 µM): 100%
OC(c1ccc(F)cc1)C(F)(F)CCN1CCC(O)(c2ccc(Cl)cc2)CC1 (racemic)  inhibition (Tmem97; ligand displacement, radioligand; 10 µM): > 50%
CN(C)C(=O)COC(=O)Cc1ccc(OC(=O)c2ccc(NC(=N)N)cc2)cc1  inhibition (USP10; enzyme activity, inhibitor; 10 µM): 2%
Cc1cc(C)c(N(C)C(=O)Oc2nsnc2N2CCCCC2)c(C)c1  inhibition (FAAH; enzyme activity, inhibitor; 10 µM, cell membranes): 7%
COCc1c(-c2cc3cc(C)cc(OC)c3s2)c2c(N)ncnn2c1CN1CCNC(=O)C1  inhibition (BDKRB1; ligand displacement, radioligand; 10 µM): 5%
CCCCc1ccc(C(=O)O)nc1  inhibition (MMP3; enzyme activity, inhibitor; 1 mM, pH 6): > 80%
O=C(Nc1cccnn1)N1CCN([C@@H]2CCOc3cc(C(F)(F)F)ccc32)CC1  inhibition (PTGS1; enzyme activity, inhibitor; 20 µM): 1%
N=C(N)c1ccc2cc(OC(=O)c3ccc(N=C(N)N)cc3)ccc2c1  inhibition (USP10; enzyme activity, inhibitor; 10 µM): 0%
C[C@H](C(=O)N[C@H]1COc2ccccc2[C@@H]1S(C)(=O)=O)c1ccc(F)cc1  inhibition (CCKBR; cell-free assay; 10 µM): 7%
CC(C)N1CCC[C@H]1CNC(=O)c1cn(C2CCCC2)c(=O)c2c1c1ccccc1n2C  inhibition (BDKRB1; ligand displacement, radioligand; 10 µM): 12%
COc1cc(Nc2ncc(F)c(Nc3ccc4c(n3)NC(=O)C(C)(C)O4)n2)cc(OC)c1OC  inhibition (Serine/threonine-protein kinase ULK3 (ULK3, Homo sapiens, UniProt Q6PHR2); binding; 10 µM): 100%
O=C(Cc1c[nH]c2cc(Cl)ccc12)N1CCC(n2ccnc2)CC1  inhibition (Trypanothione synthetase (Trypanosoma cruzi, UniProt Q9GT49); enzyme activity, inhibitor, absorbance; 25 µM): 6.2%
CC(C)Cn1cnc2c(N)nc3ccccc3c21  inhibition (Melatonin receptor type 1A (MTNR1A, Homo sapiens, UniProt P48039); ligand displacement, radioligand; 10 µM): 32%
c1ccc(C(NCCNC(c2ccccc2)c2ccccc2)c2ccccc2)cc1  inhibition (PTGS1; enzyme activity, inhibitor; 10 µM): 66%
COCCN(CCOC)C(=O)[C@@]12C[C@@H]1[C@@H](n1cnc3c(NC(C4CC4)C4CC4)nc(Cl)nc31)[C@H](O)[C@@H]2O  inhibition (HTR2C; ligand displacement, radioligand; 10 µM): 38%
C#Cc1n[nH]c2c(-c3cn([C@@H](C)c4ccccc4)c(=O)[nH]c3=O)cc(F)cc12  inhibition (Aurora kinase C (AURKC, Homo sapiens, UniProt Q9UQB9); enzyme activity, inhibitor; 0.1 µM): -1.2%
CN(C(=O)Oc1nsnc1N1CCCCC1)c1cccc(-c2ccccc2)c1  inhibition (FAAH; enzyme activity, inhibitor; 10 µM, cell membranes): 13%
c1ccc(OCc2cc(OC[C@@H]3CCN3)on2)cc1  inhibition (Tmem97; ligand displacement, radioligand; 10 µM): < 50%
CN(C(=O)Oc1nsnc1N1CCCCC1)c1ccc(F)cc1  inhibition (FAAH; enzyme activity, inhibitor; 10 µM, cell membranes): 22%
Cc1ncc(C)n2nc(/C=C/c3nc(N4CCCC4)cc(N4CCOCC4)n3)nc12  inhibition (PTGS1; enzyme activity, inhibitor; 10 µM): 10%
CN(C(=O)Oc1nsnc1N1CCCCC1)C1CCCCC1  inhibition (FAAH; enzyme activity, inhibitor; 10 µM, cell membranes): 16%
CN(CCN1CCC(OC(=O)Nc2ccccc2-c2ccccc2)CC1)C(=O)c1ccc(CN2CCC(C(N)=O)CC2)cc1  inhibition (CCKBR; ligand displacement, radioligand; 1 µM): -9%
Cc1cccc(N(C)C(=O)Oc2nsnc2N2CCCCC2)c1  inhibition (FAAH; enzyme activity, inhibitor; 10 µM, cell membranes): 9%
CCOC(=O)c1ccc(OC(=O)CCCCCNC(=N)N)cc1  inhibition (MMP3; enzyme activity, inhibitor; 10 µM): 18%
CN(C(=O)Oc1nsnc1N1CCCCC1)c1ccc([N+](=O)[O-])cc1  inhibition (FAAH; enzyme activity, inhibitor; 10 µM, cell membranes): 19%
Clc1ccc2c(C3CCN(CCc4c[nH]c5ccccc45)CC3)c[nH]c2c1  inhibition (PTGS1; enzyme activity, inhibitor; 10 µM): 31%
CN(C(=O)Oc1nsnc1N1CCCCC1)c1ccc(C#N)cc1  inhibition (FAAH; enzyme activity, inhibitor; 10 µM, cell membranes): 19%
COc1cc2c3c(c1OC)-c1cc4c(cc1CC3N(C)CC2)OCO4 (racemic)  inhibition (HTR2C; ligand displacement, radioligand; 10 µM): 103%
C#Cc1n[nH]c2c(-c3cn(C(C)c4ccccn4)c(=O)[nH]c3=O)cc(F)cc12 (stereo not drawn)  inhibition (Rho-associated protein kinase 1 (ROCK1, Homo sapiens, UniProt Q13464); enzyme activity, inhibitor; 1 µM): -2.6%
CN(C(=O)Oc1nsnc1N1CCCCC1)c1cccc(F)c1  inhibition (FAAH; enzyme activity, inhibitor; 10 µM, cell membranes): 48%
